From ChEMBL document CHEMBL1124191, “Design of rat renin inhibitory peptides” (J Med Chem, 1988) come the findings set out here.

Where a SMILES comes first, the peptide text is derived from it. [ ]: non-standard residue; d: D form. Sta = CC(C)C[C@H](N)[C@@H](O)CC(=O)O

One test has as its system Rattus norvegicus. The experiment in a line: Compound evaluated for decrease in mean arterial pressure at a minimal dose of 3 ug/kg in rats. The test is classed as functional, Artery.
`CC(=O)N[C@@H](Cc1c[nH]cn1)C(=O)N1CCC[C@H]1C(=O)N[C@@H](Cc1ccccc1)C(=O)N[C@H](C(=O)N[C@@H](CC(C)C)[C@@H](O)CC(=O)N[C@@H](CC(C)C)C(=O)N[C@@H](Cc1ccccc1)C(N)=O)C(C)C` showed a Decrease of 4.9%.

The test system of the next test is Rattus norvegicus. In words: Compound evaluated for decrease in mean arterial pressure at a minimal dose of 100 ug/kg in rats. The format is functional, Artery.
In the case of `CC(=O)N[C@@H](Cc1c[nH]cn1)C(=O)N1CCC[C@H]1C(=O)N[C@@H](Cc1ccccc1)C(=O)N[C@@H](Cc1c[nH]cn1)C(=O)N[C@@H](CC(C)C)[C@@H](O)CC(=O)N[C@@H](CC(C)C)C(=O)N[C@@H](Cc1ccccc1)C(N)=O`, the Decrease was 13.2%.

In the next test the target is T1, Renin (Rattus norvegicus, UniProt P08424).
T1 sequence (P08424 whole entry): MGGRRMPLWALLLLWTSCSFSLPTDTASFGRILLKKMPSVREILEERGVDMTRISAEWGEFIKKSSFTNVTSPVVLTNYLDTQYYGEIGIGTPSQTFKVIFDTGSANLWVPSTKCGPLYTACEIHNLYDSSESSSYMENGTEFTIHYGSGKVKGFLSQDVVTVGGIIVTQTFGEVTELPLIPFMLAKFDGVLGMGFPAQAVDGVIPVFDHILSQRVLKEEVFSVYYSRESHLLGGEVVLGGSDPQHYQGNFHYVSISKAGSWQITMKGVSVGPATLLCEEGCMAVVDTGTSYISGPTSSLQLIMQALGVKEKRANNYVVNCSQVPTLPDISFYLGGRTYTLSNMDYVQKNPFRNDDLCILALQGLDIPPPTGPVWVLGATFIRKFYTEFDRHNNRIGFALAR
In words: Inhibitory activity against rat plasma renin in vitro. The format is cell-free. In a few lines:
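Pooled EDTA rat plasma with added PMSF 5 mM, 8-hydroxyquinoline 3 mM and extra EDTA 5 mM, at pH 7.4, mixed with serial 1:10 peptide dilutions (Tris/DMSO), split, and incubated 1 h at 37 and 0 °C.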
What is called IC50 is the point on the concentration scale where inhibition reaches its midpoint. A lower IC50 goes with greater potency in that assay. As to `CC(C)C[C@H](NC(=O)C[C@H](O)[C@H](CC(C)C)NC(=O)[C@H](Cc1cnc[nH]1)NC(=O)[C@H](Cc1ccccc1)NC(=O)[C@@H]1CCCN1C(=O)[C@H](Cc1cnc[nH]1)NC(=O)[C@@H]1CCCN1)C(=O)N[C@@H](Cc1ccccc1)C(N)=O` (H-PHPFH[Sta]LF-NH2), the IC50 turned out to be 240 nM. This counts as sub-micromolar.

Turning to `CC(C)C[C@H](NC(=O)C[C@H](O)[C@H](CC(C)C)NC(=O)[C@H](Cc1c[nH]cn1)NC(=O)[C@H](Cc1ccccc1)NC(=O)[C@@H]1CCCN1C(=O)[C@H](Cc1c[nH]cn1)NC(=O)[C@@H]1CCCN1)C(=O)N[C@@H](Cc1ccc(O)cc1)C(=O)N[C@@H](Cc1ccc(O)cc1)C(N)=O` (H-PHPFH[Sta]LYY-NH2), the 50% inhibitory concentration (IC50) turned out to be 775 nM.

`CC(C)C[C@H](NC(=O)[C@H](Cc1c[nH]cn1)NC(=O)[C@H](Cc1ccccc1)NC(=O)[C@@H]1CCCN1C(=O)[C@H](Cc1c[nH]cn1)NC(=O)[C@@H]1CCCN1)[C@@H](O)CC(=O)N[C@H](C(=O)N[C@H](C(N)=O)[C@@H](C)O)[C@@H](C)O` (H-PHPFH[Sta]TT-NH2) showed a half-inhibitory concentration (IC50) of 105000 nM.

The compound `CC(C)C[C@H](NC(=O)[C@H](Cc1cnc[nH]1)NC(=O)[C@H](Cc1ccccc1)NC(=O)[C@@H]1CCCN1C(=O)[C@H](Cc1cnc[nH]1)NC(=O)[C@@H]1CCCN1)[C@@H](O)CC(=O)N[C@@H](Cc1ccc(O)cc1)C(=O)N[C@@H](Cc1ccc(O)cc1)C(N)=O` (H-PHPFH[Sta]YY-NH2) had an IC50 of 1600 nM.

In turn, `CC(C)C[C@H](NC(=O)[C@H](Cc1cnc[nH]1)NC(=O)[C@H](Cc1ccccc1)NC(=O)[C@@H]1CCCN1C(=O)[C@H](Cc1cnc[nH]1)NC(=O)[C@@H]1CCCN1)[C@@H](O)CC(=O)N[C@@H](Cc1ccc(O)cc1)C(=O)N[C@@H](Cc1ccc(O)cc1)C(=O)N[C@@H](CCCCN)C(N)=O` (H-PHPFH[Sta]YYK-NH2) returned a half-inhibitory concentration (IC50) of 35000 nM.

Compound `CC(C)C[C@H](NC(=O)[C@H](Cc1c[nH]cn1)NC(=O)[C@H](Cc1ccccc1)NC(=O)[C@@H]1CCCN1C(=O)[C@H](Cc1c[nH]cn1)NC(=O)[C@@H]1CCCN1)[C@@H](O)CC(=O)N[C@@H](Cc1ccc(O)cc1)C(=O)N[C@@H](Cc1ccc(O)cc1)C(=O)N[C@@H](CO)C(=O)N[C@@H](CCCCN)C(N)=O` (H-PHPFH[Sta]YYSK-NH2) came in with a 50% inhibitory concentration (IC50) of 7900 nM. Against the preceding compound, the IC50 is about 4.4-fold lower.

Another test concerns the target T2, Renin (Homo sapiens, UniProt P00797).
T2 sequence (P00797 whole entry): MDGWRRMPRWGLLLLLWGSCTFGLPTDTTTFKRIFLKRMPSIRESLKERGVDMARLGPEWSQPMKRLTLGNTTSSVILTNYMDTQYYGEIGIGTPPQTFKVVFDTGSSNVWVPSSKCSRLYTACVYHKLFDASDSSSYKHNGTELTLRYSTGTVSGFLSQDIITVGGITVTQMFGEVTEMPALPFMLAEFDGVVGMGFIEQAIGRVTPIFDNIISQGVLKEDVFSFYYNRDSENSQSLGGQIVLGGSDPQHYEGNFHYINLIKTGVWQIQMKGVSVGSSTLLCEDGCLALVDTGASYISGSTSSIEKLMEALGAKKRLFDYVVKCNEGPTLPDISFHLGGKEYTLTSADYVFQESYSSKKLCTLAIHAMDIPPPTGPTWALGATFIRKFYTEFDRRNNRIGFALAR
In words: Compound was tested for its inhibitory activity against human plasma renin. The test is classed as cell-free.
Compound `CC(=O)N[C@@H](Cc1cnc[nH]1)C(=O)N1CCC[C@@H]1C(=O)N[C@@H](Cc1ccccc1)C(=O)N[C@@H](Cc1cnc[nH]1)C(=O)N[C@@H](CC(C)C)[C@@H](O)CC(=O)N[C@@H](CC(C)C)C(=O)N[C@@H](Cc1ccccc1)C(N)=O` gave a 50% inhibitory concentration (IC50) of 14 nM.

`CC(=O)N[C@@H](Cc1cnc[nH]1)C(=O)N1CCC[C@@H]1C(=O)N[C@@H](Cc1ccccc1)C(=O)N[C@H](C(=O)N[C@@H](CC(C)C)[C@@H](O)CC(=O)N[C@@H](CC(C)C)C(=O)N[C@@H](Cc1ccccc1)C(N)=O)C(C)C` displayed an IC50 of 3.2 nM.

Consider `CC(=O)N[C@@H](Cc1cnc[nH]1)C(=O)N1CCC[C@@H]1C(=O)N[C@@H](Cc1ccccc1)C(=O)N[C@@H](Cc1cnc[nH]1)C(=O)N[C@@H](CC1CCCCC1)[C@@H](O)CC(=O)N[C@@H](CC(C)C)C(=O)N[C@@H](Cc1ccccc1)C(N)=O`, for which the IC50 amounted to 0.5 nM.

With `CC(=O)N[C@@H](Cc1cnc[nH]1)C(=O)N1CCC[C@@H]1C(=O)N[C@@H](Cc1ccccc1)C(=O)N[C@H](C(=O)N[C@@H](CC1CCCCC1)[C@@H](O)CC(=O)N[C@@H](CC(C)C)C(=O)N[C@@H](Cc1ccccc1)C(N)=O)C(C)C`, the IC50 amounted to 15 nM. This IC50 is about 30-fold higher than that of the compound before.
